Results on four molecules are retold here after paper PMC4475452 (Chemistry & biology, 2015).

Holding throughout (assay type): cell-based
One test concerns c-MYC. Put plainly: c-MYC protein level by immunoblot in BL cell lines. To be noted: for c-MYC level upon withdrawal of compound from culture media: 1.0 µM for 24 hours, then removal, Namalwa and Ramos cells; for Time for c-MYC to recover to control level after compound removal: Namalwa cells, 24 hrs treatment (1.0 µM), three washes; for c-MYC level suppression: overnight treatment with increasing doses, BL cells, immunoblot. For orientation: Immunoblotting shows a protein as a band on a membrane.

For a further test, the system named is SLC19A1. The test is described as follows: SLC19A1 expression by RT-qPCR in Namalwa cells. To be noted: for Time for SLC19A1 to recover to control treatment level post compound removal: 24 hours treatment (1.0 µM), qPCR. On the technique in general: In qPCR the cycle at which signal appears reflects the starting amount.
Test [1] deals with BL cell lines. Put plainly: Caspase-Glo 3/7 apoptosis induction assay in BL cell lines. To be noted: 24 hour treatment, four BL cell lines; ARV-825 0.1 µM, JQ1 1.0 µM, OTX015 1.0 µM. In outline:
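Four Burkitt lymphoma lines (Namalwa, Ramos, CA-46, DAUDI; from ATCC, maintained as instructed) were exposed for 24 hours to test compounds at 0.1 or 1.0 µM. Puromycin served as the apoptosis-induction positive control. Caspase 3/7 activity was read by luminescent Caspase-Glo 3/7 assay following the manufacturer's protocol.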

For the next test, the target named is BRD4 (Homo sapiens, UniProt O60885). Put plainly: BRD4 protein level by immunoblot in BL cell lines.
The subject of test [2] is BL cell lines. The test is described as follows: Proliferation by CellTiter-Glo assay in BL cell lines. To be noted: 72 hours; for Effect on proliferation: BL cell lines, CTG assay. The procedure, abridged:
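Burkitt lymphoma cells were seeded at 50000 per 100 µl in 96-well plates and given increasing concentrations of test compound. After 72 hours, CellTiter-Glo reagent was added and luminescence was read. Relative growth was calculated against DMSO-treated control cells.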
(Cellular ATP, detected with luciferase, serves as a proxy for viable cell number.)

Another test has as its system Ramos cells. Put plainly: PARP cleavage by immunoblot. To be noted: 48 hours, 0.1 µM.
Another test relates to BRD2. The test is described as follows: BRD2 protein degradation by immunoblot. To be noted: Supp Figure 3.
In another test the test system is BRD3. Put plainly: BRD3 protein degradation by immunoblot. To be noted: Supp Figure 3.

As for `Cc1sc2c(c1C)C(c1ccc(Cl)cc1)=N[C@@H](CC(=O)Nc1ccc(O)cc1)c1nnc(C)n1-2` [OTX015], in the test on c-MYC, the “c-MYC level upon withdrawal of compound from culture media” value is given as “rapidly restored to normal”, the “Time for c-MYC to recover to control level after compound removal” value is 4 h and the c-MYC level suppression result is given as “unable to suppress c-MYC levels fully”. Besides, the “Time for SLC19A1 to recover to control treatment level post compound removal” value with SLC19A1 came out at 6 h. Moreover, the “Caspases 3/7 activity” value in the test with BL cell lines [1] was “not with high dose of JQ1 and OTX015”.

As for `Nc1cccc2c1C(=O)N(C1CCC(=O)NC1=O)C2=O` (centres unmarked) [pomalidomide], the “Effect on BRD4 protein level” value at BRD4 is “no impact on BRD4 protein levels”. Further, in the test with BL cell lines [2], the Effect on proliferation entry is reported as “didn’t show any significant effects”.

Turning to `Cc1sc2c(c1C)C(c1ccc(Cl)cc1)=N[C@@H](CC(=O)Nc1ccc(OCCOCCOCCOCCNc3cccc4c3C(=O)N(C3CCC(=O)NC3=O)C4=O)cc1)c1nnc(C)n1-2` (some centres unmarked) [ARV-825], the c-MYC level suppression entry with c-MYC was “more pronounced downregulation of c-MYC”. For the same molecule, in the test with SLC19A1 (compared with JQ1 and OTX015), the SLC19A1 suppression result is on record as “suppressed more substantially”. In addition, the “Proliferation suppression in presence of excessive pomalidomide” value in the test on BL cell lines [2] (ARV-825 0.01 or 0.1 µM with pomalidomide 1.0 or 10.0 µM) is given as “rescued the proliferation suppression effect”. Further, the Effect on proliferation result with BL cell lines [2] is “more pronounced suppression of proliferation than both JQ1 and OTX015”. Besides, the “Caspases 3/7 activity” value in the test on BL cell lines [1] was “increased caspases 3/7 activity”. The “Apoptosis (PARP cleavage)” value in the test on Ramos cells is recorded as “significant apoptosis”. Further, the BRD2 degradation entry in the test on BRD2 was “can be degraded”. For the same molecule, the BRD3 degradation result in the test on BRD3 is “can be degraded”.

For the molecule `Cc1sc2c(c1C)C(c1ccc(Cl)cc1)=N[C@@H](CC(=O)OC(C)(C)C)c1nnc(C)n1-2` [JQ1], in the test with c-MYC, the “c-MYC level upon withdrawal of compound from culture media” value is listed as “rapidly restored to normal”, the “Time for c-MYC to recover to control level after compound removal” value was 4 h and the c-MYC level suppression entry is “unable to suppress c-MYC levels fully”. The “Time for SLC19A1 to recover to control treatment level post compound removal” value in the test with SLC19A1 was 6 h. For the same molecule, in the test on BL cell lines [1], the “Caspases 3/7 activity” value is “not with high dose of JQ1 and OTX015”.
